Reference: ChEMBL document CHEMBL5584271, “Synthesis and Biological Analysis of Iso-dimethyltryptamines in a Model of Light-Induced Retinal Degeneration” (2024)
Activity calls are given as the source filed them. No cut-off for these calls is given here.

Experiments:
[1] = biological target: 5-hydroxytryptamine receptor 2A (Homo sapiens) (UniProt P28223); assay: Binding affinity to 5-HT2A (unknown origin)
Mus musculus [2] = assay: (§1) Protection against light-induced retinal degeneration in dark-adaptated BALB/c albino mouse assessed as reduction in ONL thinning at 10 mg/kg, ip dosed preincubated with compound for 15 to 30 mins of mydriasis followed by exposure to bright light at 15kLux for 30 mins by electroretinography analysis; type: functional, organism-based; details: time 45-60 min
Outline: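 Dark-adapted BALB/c albino mice (5–8 weeks) were dosed ip at 10 mg/kg (vehicle 25% DMSO/75% saline) 30 min before 30 min of 15 kLux white light. Pupils were dilated with metaoxedrine/tropicamide at 30 and 15 min prior. One week later, OCT centred on the optic nerve head measured ONL thickness 500 μm from the ONH border, averaged over four quadrants. Analysis used Welch's ANOVA with Dunnett's T3 tests.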

[3] = biological target: 5-hydroxytryptamine receptor 2B (Homo sapiens) (UniProt P41595); assay: Binding affinity to 5-HT2B (unknown origin)
Chain of 5-hydroxytryptamine receptor 2B (Homo sapiens) (P41595 whole entry): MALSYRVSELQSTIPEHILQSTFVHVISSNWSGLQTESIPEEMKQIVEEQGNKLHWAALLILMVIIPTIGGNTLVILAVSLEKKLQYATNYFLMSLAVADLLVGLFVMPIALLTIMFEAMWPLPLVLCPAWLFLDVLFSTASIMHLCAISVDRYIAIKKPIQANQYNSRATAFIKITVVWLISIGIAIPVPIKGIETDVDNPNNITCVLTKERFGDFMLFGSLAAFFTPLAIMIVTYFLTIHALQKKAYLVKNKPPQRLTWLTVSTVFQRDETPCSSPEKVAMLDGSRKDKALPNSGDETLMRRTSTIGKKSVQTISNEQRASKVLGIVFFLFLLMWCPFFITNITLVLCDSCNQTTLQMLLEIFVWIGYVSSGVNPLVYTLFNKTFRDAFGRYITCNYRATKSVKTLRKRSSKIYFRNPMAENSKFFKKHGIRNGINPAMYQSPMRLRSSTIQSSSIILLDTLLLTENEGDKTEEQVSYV

[4] = biological target: T1, 5-hydroxytryptamine receptor 2C (Homo sapiens) (UniProt P28335); assay: Binding affinity to 5-HT2C (unknown origin)
T1 sequence (whole entry): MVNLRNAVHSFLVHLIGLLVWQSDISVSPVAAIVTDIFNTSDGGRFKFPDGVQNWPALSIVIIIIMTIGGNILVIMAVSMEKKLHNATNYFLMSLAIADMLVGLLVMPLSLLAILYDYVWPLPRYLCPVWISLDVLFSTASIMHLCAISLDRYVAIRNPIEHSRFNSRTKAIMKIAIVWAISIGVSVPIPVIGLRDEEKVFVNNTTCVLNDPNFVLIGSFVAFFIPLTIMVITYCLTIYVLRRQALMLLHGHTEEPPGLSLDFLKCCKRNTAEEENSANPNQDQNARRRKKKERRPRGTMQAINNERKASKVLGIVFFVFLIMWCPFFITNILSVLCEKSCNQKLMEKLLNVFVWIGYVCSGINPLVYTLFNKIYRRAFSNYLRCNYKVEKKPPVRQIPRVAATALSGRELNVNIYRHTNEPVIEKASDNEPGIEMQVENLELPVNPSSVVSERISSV

[5] = biological target: T2, 5-hydroxytryptamine receptor 1A (Homo sapiens) (UniProt P08908); assay: Binding affinity to 5-HT1A (unknown origin)
T2 sequence (whole entry): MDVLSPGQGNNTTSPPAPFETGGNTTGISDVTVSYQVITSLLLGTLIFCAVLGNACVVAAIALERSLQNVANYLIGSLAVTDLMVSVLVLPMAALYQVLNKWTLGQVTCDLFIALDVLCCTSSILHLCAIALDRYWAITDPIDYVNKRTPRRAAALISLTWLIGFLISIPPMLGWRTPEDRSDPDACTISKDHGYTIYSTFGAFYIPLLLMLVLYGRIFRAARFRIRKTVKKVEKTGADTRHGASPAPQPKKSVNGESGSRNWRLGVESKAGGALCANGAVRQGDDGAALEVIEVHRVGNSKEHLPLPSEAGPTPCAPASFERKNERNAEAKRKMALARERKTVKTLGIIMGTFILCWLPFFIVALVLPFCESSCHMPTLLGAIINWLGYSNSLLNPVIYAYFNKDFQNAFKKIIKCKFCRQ

Mus musculus [6] = assay: as §1, with “ERG a- and b-wave amplitude deterioration” for “ONL thinning”; type: functional, organism-based; details: time 45-60 min
Outline: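 BALB/c albino mice (5–8 weeks) were dark-adapted overnight and given 10 mg/kg ip in 25% DMSO/75% saline 30 min before light. Pupils were dilated with metaoxedrine (20 mg/mL) plus tropicamide (4 mg/mL) at 30 and 15 min prior. Freely moving mice received 30 min of 15 kLux white light. ERG a- and b-wave amplitudes were recorded one week later (10 cd·s/m2 stimulus). Analysis used Welch's ANOVA with Dunnett's T3 post hoc tests.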

Mus musculus [7] = assay: as §1, with “[…] relative to control” for “analysis”; type: functional; design: scale not given: the % may be the effect or the level left; details: time 45-60 min
Outline: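 Same LIRD protocol in BALB/c mice aged 5–8 weeks: 10 mg/kg ip in 25% DMSO/saline 30 min before 30 min of 15 kLux white light, with mydriatics given beforehand. OCT imaging one week later, centred on the optic nerve head. ONL thickness measured 500 μm from the ONH border and averaged over four quadrants. Compared with vehicle; Welch's ANOVA with Dunnett's T3.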

Mus musculus [8] = assay: as §1, with “ERG a- and b-wave amplitude deterioration” for “ONL thinning”, “analysis relative to control” for “analysis”; type: functional; design: scale not given: the % may be the effect or the level left; details: time 45-60 min
Outline: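 BALB/c albino mice aged 5–8 weeks, dark-adapted overnight. Dosed 10 mg/kg ip in 25% DMSO/75% saline 30 min before light. Pupils dilated with metaoxedrin (20 mg/mL) plus tropicamide (4 mg/mL) at 30 and 15 min prior. Exposed to 15 kLux white light for 30 min, freely moving. ERG a- and b-wave amplitudes recorded one week later at 10 cd·s/m2 stimulus. Compared with vehicle; mean ± SEM.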

Chain of 5-hydroxytryptamine receptor 2A (Homo sapiens) (P28223 whole entry): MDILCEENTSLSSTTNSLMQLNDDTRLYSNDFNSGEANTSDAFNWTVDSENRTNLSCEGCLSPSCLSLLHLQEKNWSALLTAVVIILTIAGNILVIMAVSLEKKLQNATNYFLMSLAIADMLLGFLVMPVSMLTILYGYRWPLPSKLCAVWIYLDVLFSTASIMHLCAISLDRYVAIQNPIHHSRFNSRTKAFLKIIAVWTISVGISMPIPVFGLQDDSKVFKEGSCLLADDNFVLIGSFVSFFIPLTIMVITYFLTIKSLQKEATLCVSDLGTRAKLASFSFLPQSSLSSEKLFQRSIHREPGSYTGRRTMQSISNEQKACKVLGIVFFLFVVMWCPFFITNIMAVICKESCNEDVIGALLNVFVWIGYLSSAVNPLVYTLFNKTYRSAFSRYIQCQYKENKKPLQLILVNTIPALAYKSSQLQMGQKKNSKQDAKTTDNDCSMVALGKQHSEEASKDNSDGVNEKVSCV

Row | SMILES | Activity (Mus musculus [2]) | Activity (Mus musculus [6]) | also measured
1 | CCN(CC)C(=O)[C@H]1CN(C)[C@H]2Cc3c[nH]c4cccc(c34)[C@@H]1C2 | inactive | inactive | Activity [1]: inactive; Activity [3]: inactive; Activity [4]: inactive; Activity [5]: inactive
2 | CN1C[C@@H](CO)C=C2c3cccc4[nH]cc(c34)C[C@@H]21 | inactive | inactive | –
3 | CN1C[C@H](CO)C=C2c3cccc4[nH]cc(c34)C[C@@H]21 | inactive | inactive | –
4 | CN(C)CCn1cc(Cc2ccccn2)c2cc(F)ccc21 | inactive | inactive | –
5 | CN(C)CCn1cc(Cc2ccccn2)c2ccc(F)cc21 | inactive | inactive | –
6 | CC(C)C[C@H]1C(=O)N2CCC[C@H]2[C@]2(O)O[C@](NC(=O)[C@@H]3C=C4c5cccc6[nH]c(Br)c(c56)C[C@H]4N(C)C3)(C(C)C)C(=O)N12 [BROMOCRIPTINE] | – | – | Activity (Mus musculus [7]): 70%; Activity (Mus musculus [8]): 70%
7 | CN1C[C@@]2(C)C[C@]23c2cccc4[nH]cc(c24)C[C@@H]13 | Active | Active | –
8 | CN1C[C@H](CO)C=C2c3cccc4[nH]cc(c34)C[C@H]21 | Active | Active | –
9 | CN1C[C@]2(C)C[C@@]23c2cccc4[nH]cc(c24)C[C@H]13 | Active | Active | –
10 | CN(C)CCn1cc(Cc2ccccn2)c2c(Br)cccc21 | Active | Active | –
11 | CN1C[C@@H](CO)C=C2c3cccc4[nH]cc(c34)C[C@H]21 | Active | Active | –
